Test results from publication PMC8148075 (Acta Pharmaceutica Sinica. B, 2020).
Peptide text beside a SMILES is read from it. * marks the point of attachment. Cbz = O=C(OCc1ccccc1)*; CH2F = FC*

What was measured:
[1] = Toxicity evaluation in xenograft mice; type: in vivo, athymic BALB/c male nude mice; details: for HCT / HGB / MCH / MCHC / MCV / MPV / PLT / RBC / RDW / WBC: blood of xenograft mice, end of treatment; for Toxicity to nude mice (overall): therapeutic doses: SFN 5 mg/kg, CQ 60 mg/kg i.p. every other day, two weeks
NRF2, HO-1 = experiment: Western blot of NRF2; type: cell-based, human; details: ECa109 and EC9706 cells
[2] = system: LC3B-II, P62, ATG3, ATG5, ATG7; experiment: Western blot of autophagy proteins in ESCC cells; type: cell-based, human; details: ECa109 and EC9706 cells
ECa109 cells [3] = experiment: Annexin V-FITC/PI flow cytometry apoptosis assay, ECa109; type: cell-based, human; details: ECa109, CQ 20 μmol/L alone, 72 h, Fig. 5D
EC9706 cells [4] = experiment: Annexin V-FITC/PI flow cytometry apoptosis assay, EC9706; type: cell-based, human; details: EC9706, CQ 20 μmol/L alone, 72 h, Fig. 5D
[5] = system: mRFP-GFP-LC3 puncta (autophagosomes, autolysosomes); experiment: mRFP-GFP-LC3 adenovirus autophagy flux, confocal microscopy; type: cell-based, human; details: ECa109 and EC9706 cells, SFN 10 μmol/L or bafilomycin A1 100 nmol/L, 24 h, Fig. 3D
Summary of the method: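 ECa109 and EC9706 cells (3 × 10⁵/well) were infected with mRFP-GFP-LC3 adenovirus for 48 h, then replated on glass-bottom dishes at 1 × 10⁴ cells/well. Treated with 10 μmol/L test compound or 100 nmol/L bafilomycin A1 for 24 h, fixed in 4% paraformaldehyde for 20 min and imaged by confocal microscopy. Yellow (green+red) puncta were scored as autophagosomes and red as autolysosomes, n = 3.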

ECa109 cells [6] = experiment: Clonogenic assay, ECa109; type: cell-based, human
Summary of the method: (§1)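 Cells in RPMI-1640 with 10% FBS at 37 °C, 5% CO2, seeded at 1 × 10³ cells/well in 6-well plates. Exposed to test compound (0, 5, 10 μmol/L) and grown 7 days. Colonies rinsed with PBS three times, fixed in 4% paraformaldehyde for 20 min, stained with 1% crystal violet for 30 min, then counted. Three independent experiments.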

EC9706 cells [7] = experiment: CCK-8 cell proliferation assay, EC9706; type: cell-based, human; details: for IC50: Homo sapiens
Summary of the method: (§2)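 Cells were kept in RPMI-1640 with 10% FBS, penicillin and streptomycin at 37 °C and 5% CO2. They were seeded in 96-well plates and exposed to the test compound over graded concentrations (e.g., 0–80 μmol/L) for 24, 48 or 72 h, alone or with modulators. CCK-8 reagent was then added, and optical density was read after a further 4 h. n = 3.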

ECa109 cells [8] = experiment: CCK-8 cell proliferation assay, ECa109; type: cell-based, human; details: for IC50: Homo sapiens
Summary of the method: as §2

EC9706 cells [9] = experiment: Clonogenic assay, EC9706; type: cell-based, human
Summary of the method: as §1

ECa109 xenografts = experiment: ECa109 xenograft in nude mice, anti-tumor efficiency; type: in vivo, athymic BALB/c male nude mice; details: ECa109 xenograft tumors, Fig. 7D
Summary of the method: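 Male athymic BALB/c nude mice (4–6 weeks old, acclimatised 1 week) received 1 × 10^7 ECa109 cells in 0.2 mL PBS subcutaneously into the right flank. At 90–120 mm3, mice were randomised (n = 5): saline, test compound 5 mg/kg, autophagy inhibitor 60 mg/kg, or combination, i.p. every other day for two weeks. Paraffin sections of fixed tumours were TUNEL-stained; brown positive cells were counted per 1500 tumour cells.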

[10] = system: LC3, P62, NRF2, HO-1, BCL-2, BAX, cleaved-caspase 9; experiment: Western blot of tumor tissues from xenograft mice; type: in vivo, athymic BALB/c male nude mice; details: SFN 5 mg/kg, Fig. 7G
Summary of the method: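 Male athymic BALB/c nude mice, 4–6 weeks old, received 1 × 10⁷ ECa109 cells in 0.2 mL PBS s.c. in the right flank. […] Excised tumors were stored at −80 °C and immunoblotted (ECL detection), n = 3.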

[11] = system: cleaved-caspase 9, BAX, BCL-2; experiment: Western blot of apoptotic markers in ESCC cells; type: cell-based, human; details: ECa109 and EC9706 cells, SFN 10 μmol/L, 0-24 h, Fig. 2B
Summary of the method: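 ECa109 and EC9706 cells were exposed to 10 μmol/L test compound for 0, 3, 6, 12 and 24 h. Equal protein (30 μg) was separated by SDS-PAGE and transferred to nitrocellulose. Membranes were blocked in 5% skimmed milk for 2 h at room temperature, given primary antibody overnight at 4 °C and secondary antibody for 2 h. Detection by ECL, bands quantified by densitometry, n = 3.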

Het-1A cells = experiment: CCK-8 cell proliferation assay, Het-1A; type: cell-based; details: Homo sapiens
[12] = organ weight/body weight × 100, xenograft mice, SFN 5 mg/kg, CQ 60 mg/kg i.p.

CCN(CC)CCCC(C)Nc1ccnc2cc(Cl)ccc12 (stereo not shown) [CQ, chloroquine, reference compound]
HCT ([1]; SFN 5 mg/kg, CQ 60 mg/kg i.p.): 43.05 ± 1.75% | HGB ([1]; SFN 5 mg/kg, CQ 60 mg/kg i.p.): 140.67 ± 6.31 g/L | MCH ([1]; SFN 5 mg/kg, CQ 60 mg/kg i.p.): 15.28 ± 0.28 pg | MCHC ([1]; SFN 5 mg/kg, CQ 60 mg/kg i.p.): 326.67 ± 4.50 g/L | MCV ([1]; SFN 5 mg/kg, CQ 60 mg/kg i.p.): 50.10 ± 0.78 fL | MPV ([1]; SFN 5 mg/kg, CQ 60 mg/kg i.p.): 6.52 ± 0.13 fL | PLT ([1]; SFN 5 mg/kg, CQ 60 mg/kg i.p.): 941.00 ± 45.99 × 10^9/L | RBC ([1]; SFN 5 mg/kg, CQ 60 mg/kg i.p.): 8.60 ± 0.38 × 10^12/L | RDW ([1]; SFN 5 mg/kg, CQ 60 mg/kg i.p.): 16.38 ± 0.08% | WBC ([1]; SFN 5 mg/kg, CQ 60 mg/kg i.p.): 4.71 ± 0.99 × 10^9/L | Toxicity to nude mice (overall) [1]: no obvious toxicity | Effect of CQ on SFN-induced NRF2 in nucleus (NRF2, HO-1; CQ 20 μmol/L combined with SFN 10 μmol/L, 48 h, Fig. 5F): markedly inhibited the activation of SFN to NRF2 | Expression of LC3B-II and P62 ([2]; CQ 20 μmol/L alone, Fig. 3C): promoted expression LC3B-II and P62 | Effect on cell apoptosis (ECa109 cells [3]): no obvious effects on cell apoptosis | Effect on cell apoptosis (EC9706 cells [4]): no obvious effects on cell apoptosis

CO/C1=C\C(C)=C\[C@@H](C)[C@@H](O)[C@@H](C)C/C(C)=C/C=C/[C@H](OC)[C@@H]([C@@H](C)[C@@H](O)[C@H](C)[C@@]2(O)C[C@@H](O)[C@H](C)[C@@H](C(C)C)O2)OC1=O [bafilomycin A1, reference compound]
Fluorescent puncta (yellow = autophagosomes, red = autolysosomes) [5]: many yellow puncta

Cc1ccccc1C(=O)N1CCc2cc(-c3nc(NC(=O)Cc4ccc5c(c4)OCO5)sc3C)ccc21 [ML385, reference compound]
Effect on colony formation (ECa109 cells [6]; ECa109, ML385, 7 days, Fig. 4F): significantly inhibited cell viability and colony formation | Effect on cell viability (CCK-8) (EC9706 cells [7]; EC9706, ML385 0-200 μmol/L, 48 and 72 h, Fig. 4E): significantly inhibited cell viability | Effect on cell viability (CCK-8) (ECa109 cells [8]; ECa109, ML385 0-200 μmol/L, 48 and 72 h, Fig. 4E): significantly inhibited cell viability | Expression of NRF2 and HO-1 (NRF2, HO-1; ML385 5-30 μmol/L, Fig. 4C): decreased expression of NRF2 and HO-1 in a dose-dependent manner | Effect on colony formation (EC9706 cells [9]; EC9706, ML385, 7 days, Fig. 4F): significantly inhibited cell viability and colony formation | Expression of LC3B-II and P62 ([2]; ML385 20 μmol/L alone, Fig. 4D): inhibited LC3B-II and promoted P62 expression

C[S+]([O-])CCCCN=C=S (stereo not shown) [SFN, Sulforaphane]
TUNEL positive cells in tumor tissue compared with control (ECa109 xenografts): large number of TUNEL positive cells | Effect on colony formation (ECa109 cells [6]; ECa109, SFN 5 and 10 μmol/L, 7 days, Fig. 1C): significantly inhibited the colony formation | Fluorescent puncta (yellow = autophagosomes, red = autolysosomes) [5]: many yellow puncta and red puncta | HCT ([1]; SFN 5 mg/kg, CQ 60 mg/kg i.p.): 42.62 ± 4.07% | HGB ([1]; SFN 5 mg/kg, CQ 60 mg/kg i.p.): 139.00 ± 13.78 g/L | MCH ([1]; SFN 5 mg/kg, CQ 60 mg/kg i.p.): 15.20 ± 0.65 pg | MCHC ([1]; SFN 5 mg/kg, CQ 60 mg/kg i.p.): 326.17 ± 3.82 g/L | MCV ([1]; SFN 5 mg/kg, CQ 60 mg/kg i.p.): 49.62 ± 0.55 fL | MPV ([1]; SFN 5 mg/kg, CQ 60 mg/kg i.p.): 6.62 ± 0.17 fL | PLT ([1]; SFN 5 mg/kg, CQ 60 mg/kg i.p.): 867.83 ± 134.68 × 10^9/L | RBC ([1]; SFN 5 mg/kg, CQ 60 mg/kg i.p.): 8.59 ± 0.83 × 10^12/L | RDW ([1]; SFN 5 mg/kg, CQ 60 mg/kg i.p.): 16.18 ± 0.08% | WBC ([1]; SFN 5 mg/kg, CQ 60 mg/kg i.p.): 4.18 ± 0.48 × 10^9/L | Relative organ weight, heart [1, 12]: 0.63 ± 0.13% | Relative organ weight, left kidney [1, 12]: 0.84 ± 0.19% | Relative organ weight, liver [1, 12]: 6.74 ± 0.35% | Relative organ weight, lung [1, 12]: 0.72 ± 0.19% | Relative organ weight, right kidney [1, 12]: 0.98 ± 0.17% | Relative organ weight, spleen [1, 12]: 0.79 ± 0.14% | Toxicity to nude mice (overall) [1]: no obvious toxicity | LC3B-II and P62 expression in tumors compared to control [10]: increased of LC3B-Ⅱ and decreased P62 expression | IC50 (EC9706 cells [7]; EC9706, 24 h): 75.3 ± 1.88 µM | IC50 (EC9706 cells [7]; EC9706, 48 h): 41 ± 1.7 µM | IC50 (EC9706 cells [7]; EC9706, 72 h): 17.5 ± 1.24 µM | IC50 (ECa109 cells [8]; ECa-109, 24 h): 47.4 ± 1.68 µM | IC50 (ECa109 cells [8]; ECa-109, 48 h): 20.8 ± 1.32 µM | IC50 (ECa109 cells [8]; ECa-109, 72 h): 15.2 ± 1.18 µM | Expression of NRF2 in nucleus (NRF2, HO-1; SFN 5 and 10 μmol/L, Fig. 4B): increased the expression of NRF2 in nucleus | Effect on colony formation (EC9706 cells [9]; EC9706, SFN 5 and 10 μmol/L, 7 days, Fig. 1C): significantly inhibited the colony formation | Expression of LC3B-II and P62 ([2]; SFN 10 μmol/L, 0-24 h, Fig. 3A): increased LC3B-II and decreased P62 | Expression of ATG3, ATG5 and ATG7 ([2]; SFN 10 μmol/L, 0-24 h, Fig. 4A): no changes | Level of cleaved-caspase 9 [11]: increased the levels of cleaved-caspase 9 in a time-dependent manner | IC50 (Het-1A cells; 48 h): 34.1 ± 1.53 µM | IC50 (Het-1A cells; 72 h): 21.3 ± 1.33 µM

COC(=O)C[C@H](NC(=O)[C@H](C)NC(=O)[C@@H](NC(=O)OCc1ccccc1)C(C)C)C(=O)CF [Z-VAD-FMK, reference compound] (Cbz-Val-Ala-Asp(OMe)-CH2F)
Effect on cell proliferation (CCK-8) (EC9706 cells [7]; EC9706, Z-VAD-FMK 20 μmol/L alone, 48 h, Fig. 2C): no obvious effects on cell proliferation | Effect on cell proliferation (CCK-8) (ECa109 cells [8]; ECa109, Z-VAD-FMK 20 μmol/L alone, 48 h, Fig. 2C): no obvious effects on cell proliferation
